From ChEMBL document CHEMBL5058577, “EUbOPEN Chemogenomics Library 2 (Multiplex)” (2022)

Tested on: HEK-293T
Assay: Multiplex assay against HEK293T
Format: toxicity, cell-based
Conditions: human
Procedure, shortened: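 Tubulin, mitochondrial-mass and membrane-permeability phenotypes are per cents of healthy-nucleus cells. Cells were gated by CellPathfinder machine learning into Hoechst high-intensity objects or normal cells, normal cells into healthy, pyknosed or fragmented nuclei, and pyknosed cells into mitotic or apoptotic. Before that, live cells stained at seeding with Hoechst33342, BioTracker Green Microtubule Cytoskeleton Dye, MitoTracker Red and Annexin V Alexa Fluor 680 were imaged on a CQ1 microscope at 37°C and 5% CO2 after compound addition.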

[1] = 12 h, 1 µM, compound concentration 1 uM, replicate 1
[2] = 12 h, 1 µM, compound concentration 1 uM, replicate 2
[3] = 12 h, 10 µM, compound concentration 10 uM, replicate 1
[4] = 12 h, 10 µM, compound concentration 10 uM, replicate 2
[5] = 24 h, 1 µM, compound concentration 1 uM, replicate 1
[6] = 24 h, 1 µM, compound concentration 1 uM, replicate 2
[7] = 24 h, 10 µM, compound concentration 10 uM, replicate 1
[8] = 24 h, 10 µM, compound concentration 10 uM, replicate 2
[9] = 48 h, 1 µM, compound concentration 1 uM, replicate 1
[10] = 48 h, 1 µM, compound concentration 1 uM, replicate 2
[11] = 48 h, 10 µM, compound concentration 10 uM, replicate 1
[12] = 48 h, 10 µM, compound concentration 10 uM, replicate 2

Cc1sc2c(c1C)C(c1ccc(Cl)cc1)=N[C@H](CC(=O)OC(C)(C)C)c1nnc(C)n1-2
Population Apoptotic (%) [1]: 40% | Population Fragmented Nuclei (%) [1]: 8% | Population Healthy Nuclei (%) [1]: 80% | Population Hoechst High Intensity Objects (%) [1]: 8% | Population Membrane Permeable-Phenotype (%) [1]: 0% | Population Mitochondria Different-Phenotype (%) [1]: 49% | Population Mitotic Cells (%) [1]: 60% | Population Normal (%) [1]: 91% | Population Pyknosed Nuclei (%) [1]: 10% | Population Tubulin-Different-Phenotype (%) [1]: 32% | Total Cell Count [1]: 478 | Population Apoptotic (%) [2]: 44% | Population Fragmented Nuclei (%) [2]: 6% | Population Healthy Nuclei (%) [2]: 76% | Population Hoechst High Intensity Objects (%) [2]: 9% | Population Mitochondria Different-Phenotype (%) [2]: 65% | Population Mitotic Cells (%) [2]: 55% | Population Normal (%) [2]: 90% | Population Pyknosed Nuclei (%) [2]: 17% | Population Tubulin-Different-Phenotype (%) [2]: 26% | Total Cell Count [2]: 333 | Population Apoptotic (%) [3]: 41% | Population Fragmented Nuclei (%) [3]: 7% | Population Healthy Nuclei (%) [3]: 76% | Population Hoechst High Intensity Objects (%) [3]: 7% | Population Membrane Permeable-Phenotype (%) [3]: 0% | Population Mitochondria Different-Phenotype (%) [3]: 74% | Population Mitotic Cells (%) [3]: 58% | Population Normal (%) [3]: 92% | Population Pyknosed Nuclei (%) [3]: 15% | Population Tubulin-Different-Phenotype (%) [3]: 67% | Total Cell Count [3]: 395 | Population Apoptotic (%) [4]: 66% | Population Fragmented Nuclei (%) [4]: 5% | Population Healthy Nuclei (%) [4]: 72% | Population Hoechst High Intensity Objects (%) [4]: 10% | Population Mitochondria Different-Phenotype (%) [4]: 90% | Population Mitotic Cells (%) [4]: 33% | Population Normal (%) [4]: 89% | Population Pyknosed Nuclei (%) [4]: 21% | Population Tubulin-Different-Phenotype (%) [4]: 70% | Total Cell Count [4]: 303 | Population Apoptotic (%) [5]: 32% | Population Fragmented Nuclei (%) [5]: 10% | Population Healthy Nuclei (%) [5]: 76% | Population Hoechst High Intensity Objects (%) [5]: 5% | Population Membrane Permeable-Phenotype (%) [5]: 0% | Population Mitochondria Different-Phenotype (%) [5]: 29% | Population Mitotic Cells (%) [5]: 68% | Population Normal (%) [5]: 94% | Population Pyknosed Nuclei (%) [5]: 13% | Population Tubulin-Different-Phenotype (%) [5]: 19% | Total Cell Count [5]: 609 | Population Healthy Nuclei (%) [6]: 82% | Population Hoechst High Intensity Objects (%) [6]: 6% | Population Mitochondria Different-Phenotype (%) [6]: 43% | Population Mitotic Cells (%) [6]: 67% | Population Normal (%) [6]: 93% | Population Pyknosed Nuclei (%) [6]: 6% | Population Tubulin-Different-Phenotype (%) [6]: 11% | Total Cell Count [6]: 479 | Population Apoptotic (%) [7]: 41% | Population Fragmented Nuclei (%) [7]: 8% | Population Healthy Nuclei (%) [7]: 68% | Population Hoechst High Intensity Objects (%) [7]: 4% | Population Membrane Permeable-Phenotype (%) [7]: 0% | Population Mitochondria Different-Phenotype (%) [7]: 64% | Population Mitotic Cells (%) [7]: 58% | Population Normal (%) [7]: 95% | Population Pyknosed Nuclei (%) [7]: 23% | Population Tubulin-Different-Phenotype (%) [7]: 46% | Total Cell Count [7]: 468 | Population Apoptotic (%) [8]: 49% | Population Fragmented Nuclei (%) [8]: 3% | Population Healthy Nuclei (%) [8]: 76% | Population Hoechst High Intensity Objects (%) [8]: 6% | Population Membrane Permeable-Phenotype (%) [8]: 1% | Population Mitochondria Different-Phenotype (%) [8]: 76% | Population Mitotic Cells (%) [8]: 50% | Population Normal (%) [8]: 93% | Population Pyknosed Nuclei (%) [8]: 19% | Population Tubulin-Different-Phenotype (%) [8]: 47% | Total Cell Count [8]: 378 | Population Apoptotic (%) [9]: 18% | Population Fragmented Nuclei (%) [9]: 11% | Population Healthy Nuclei (%) [9]: 80% | Population Hoechst High Intensity Objects (%) [9]: 3% | Population Membrane Permeable-Phenotype (%) [9]: 1% | Population Mitochondria Different-Phenotype (%) [9]: 16% | Population Mitotic Cells (%) [9]: 81% | Population Normal (%) [9]: 96% | Population Pyknosed Nuclei (%) [9]: 7% | Population Tubulin-Different-Phenotype (%) [9]: 10% | Total Cell Count [9]: 1012 | Population Apoptotic (%) [10]: 30% | Population Fragmented Nuclei (%) [10]: 14% | Population Healthy Nuclei (%) [10]: 79% | Population Hoechst High Intensity Objects (%) [10]: 4% | Population Membrane Permeable-Phenotype (%) [10]: 0% | Population Mitochondria Different-Phenotype (%) [10]: 21% | Population Mitotic Cells (%) [10]: 69% | Population Normal (%) [10]: 95% | Population Pyknosed Nuclei (%) [10]: 5% | Population Tubulin-Different-Phenotype (%) [10]: 12% | Total Cell Count [10]: 685 | Population Apoptotic (%) [11]: 31% | Population Fragmented Nuclei (%) [11]: 9% | Population Healthy Nuclei (%) [11]: 73% | Population Hoechst High Intensity Objects (%) [11]: 3% | Population Membrane Permeable-Phenotype (%) [11]: 0% | Population Mitochondria Different-Phenotype (%) [11]: 47% | Population Mitotic Cells (%) [11]: 68% | Population Normal (%) [11]: 96% | Population Pyknosed Nuclei (%) [11]: 16% | Population Tubulin-Different-Phenotype (%) [11]: 19% | Total Cell Count [11]: 641 | Population Apoptotic (%) [12]: 55% | Population Fragmented Nuclei (%) [12]: 8% | Population Healthy Nuclei (%) [12]: 76% | Population Hoechst High Intensity Objects (%) [12]: 5% | Population Mitochondria Different-Phenotype (%) [12]: 66% | Population Mitotic Cells (%) [12]: 44% | Population Normal (%) [12]: 94% | Population Pyknosed Nuclei (%) [12]: 15% | Population Tubulin-Different-Phenotype (%) [12]: 28% | Total Cell Count [12]: 525

COCCn1c(C)c(C)s/c1=N\C(=O)C1C(C)(C)C1(C)C
Population Apoptotic (%) [1]: 37% | Population Fragmented Nuclei (%) [1]: 10% | Population Healthy Nuclei (%) [1]: 77% | Population Hoechst High Intensity Objects (%) [1]: 6% | Population Membrane Permeable-Phenotype (%) [1]: 0% | Population Mitochondria Different-Phenotype (%) [1]: 45% | Population Mitotic Cells (%) [1]: 62% | Population Normal (%) [1]: 93% | Population Pyknosed Nuclei (%) [1]: 12% | Population Tubulin-Different-Phenotype (%) [1]: 29% | Total Cell Count [1]: 335 | Population Apoptotic (%) [2]: 41% | Population Fragmented Nuclei (%) [2]: 5% | Population Healthy Nuclei (%) [2]: 82% | Population Hoechst High Intensity Objects (%) [2]: 4% | Population Mitochondria Different-Phenotype (%) [2]: 77% | Population Mitotic Cells (%) [2]: 58% | Population Normal (%) [2]: 95% | Population Tubulin-Different-Phenotype (%) [2]: 26% | Total Cell Count [2]: 304 | Population Apoptotic (%) [3]: 77% | Population Fragmented Nuclei (%) [3]: 33% | Population Healthy Nuclei (%) [3]: 52% | Population Hoechst High Intensity Objects (%) [3]: 18% | Population Membrane Permeable-Phenotype (%) [3]: 0% | Population Mitochondria Different-Phenotype (%) [3]: 91% | Population Mitotic Cells (%) [3]: 22% | Population Normal (%) [3]: 81% | Population Pyknosed Nuclei (%) [3]: 13% | Population Tubulin-Different-Phenotype (%) [3]: 67% | Total Cell Count [3]: 80 | Population Apoptotic (%) [4]: 53% | Population Fragmented Nuclei (%) [4]: 8% | Population Healthy Nuclei (%) [4]: 75% | Population Hoechst High Intensity Objects (%) [4]: 11% | Population Mitochondria Different-Phenotype (%) [4]: 72% | Population Mitotic Cells (%) [4]: 46% | Population Normal (%) [4]: 88% | Population Pyknosed Nuclei (%) [4]: 16% | Population Tubulin-Different-Phenotype (%) [4]: 38% | Total Cell Count [4]: 315 | Population Apoptotic (%) [5]: 19% | Population Fragmented Nuclei (%) [5]: 7% | Population Healthy Nuclei (%) [5]: 81% | Population Hoechst High Intensity Objects (%) [5]: 4% | Population Membrane Permeable-Phenotype (%) [5]: 0% | Population Mitochondria Different-Phenotype (%) [5]: 26% | Population Mitotic Cells (%) [5]: 80% | Population Normal (%) [5]: 95% | Population Pyknosed Nuclei (%) [5]: 11% | Population Tubulin-Different-Phenotype (%) [5]: 20% | Total Cell Count [5]: 447 | Population Apoptotic (%) [6]: 35% | Population Fragmented Nuclei (%) [6]: 8% | Population Hoechst High Intensity Objects (%) [6]: 7% | Population Mitochondria Different-Phenotype (%) [6]: 47% | Population Mitotic Cells (%) [6]: 64% | Population Normal (%) [6]: 92% | Population Pyknosed Nuclei (%) [6]: 10% | Population Tubulin-Different-Phenotype (%) [6]: 17% | Total Cell Count [6]: 383 | Population Apoptotic (%) [7]: 71% | Population Fragmented Nuclei (%) [7]: 30% | Population Healthy Nuclei (%) [7]: 61% | Population Hoechst High Intensity Objects (%) [7]: 15% | Population Membrane Permeable-Phenotype (%) [7]: 0% | Population Mitochondria Different-Phenotype (%) [7]: 53% | Population Mitotic Cells (%) [7]: 28% | Population Normal (%) [7]: 84% | Population Pyknosed Nuclei (%) [7]: 8% | Population Tubulin-Different-Phenotype (%) [7]: 36% | Total Cell Count [7]: 101 | Population Apoptotic (%) [8]: 45% | Population Fragmented Nuclei (%) [8]: 11% | Population Healthy Nuclei (%) [8]: 75% | Population Hoechst High Intensity Objects (%) [8]: 7% | Population Mitochondria Different-Phenotype (%) [8]: 62% | Population Mitotic Cells (%) [8]: 54% | Population Normal (%) [8]: 92% | Population Pyknosed Nuclei (%) [8]: 13% | Population Tubulin-Different-Phenotype (%) [8]: 30% | Total Cell Count [8]: 376 | Population Apoptotic (%) [9]: 20% | Population Fragmented Nuclei (%) [9]: 13% | Population Healthy Nuclei (%) [9]: 75% | Population Hoechst High Intensity Objects (%) [9]: 3% | Population Membrane Permeable-Phenotype (%) [9]: 0% | Population Mitochondria Different-Phenotype (%) [9]: 22% | Population Mitotic Cells (%) [9]: 79% | Population Normal (%) [9]: 96% | Population Pyknosed Nuclei (%) [9]: 11% | Population Tubulin-Different-Phenotype (%) [9]: 14% | Total Cell Count [9]: 649 | Population Apoptotic (%) [10]: 45% | Population Fragmented Nuclei (%) [10]: 11% | Population Healthy Nuclei (%) [10]: 81% | Population Mitochondria Different-Phenotype (%) [10]: 31% | Population Mitotic Cells (%) [10]: 55% | Population Normal (%) [10]: 97% | Population Pyknosed Nuclei (%) [10]: 7% | Population Tubulin-Different-Phenotype (%) [10]: 12% | Total Cell Count [10]: 567 | Population Apoptotic (%) [11]: 60% | Population Fragmented Nuclei (%) [11]: 18% | Population Healthy Nuclei (%) [11]: 73% | Population Hoechst High Intensity Objects (%) [11]: 2% | Population Membrane Permeable-Phenotype (%) [11]: 2% | Population Mitochondria Different-Phenotype (%) [11]: 30% | Population Mitotic Cells (%) [11]: 40% | Population Normal (%) [11]: 97% | Population Pyknosed Nuclei (%) [11]: 8% | Population Tubulin-Different-Phenotype (%) [11]: 31% | Total Cell Count [11]: 191 | Population Apoptotic (%) [12]: 38% | Population Fragmented Nuclei (%) [12]: 13% | Population Healthy Nuclei (%) [12]: 79% | Population Hoechst High Intensity Objects (%) [12]: 4% | Population Membrane Permeable-Phenotype (%) [12]: 0% | Population Mitochondria Different-Phenotype (%) [12]: 46% | Population Mitotic Cells (%) [12]: 61% | Population Normal (%) [12]: 95% | Population Pyknosed Nuclei (%) [12]: 6% | Population Tubulin-Different-Phenotype (%) [12]: 24% | Total Cell Count [12]: 493
